Source: ChEMBL document CHEMBL4251608, “Emimycin and its nucleoside derivatives: Synthesis and antiviral activity” (Eur J Med Chem, 2018)
Active and inactive are the calls of the source. No cut-off for these calls is given here.

What was measured:
Human alphaherpesvirus 2 = test: Antiviral activity against HSV2 strain G infected in HEL cells assessed as reduction in virus-induced cytopathic effect after 2 to 3 days; assay type: functional, organism-based; details: Human alphaherpesvirus 2, strain G
How it was run: (§1)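 Confluent HEL fibroblasts were infected with 100 CCID50 of HSV. After 2 h adsorption the virus was removed and cells were incubated with varying compound concentrations. Virus-induced cytopathicity was scored 2-3 days post-infection. […] Data are the mean of two independent experiments.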

Human alphaherpesvirus 3 [1] = test: Antiviral activity against TK-defecient VZV 07-1 infected in HEL cells assessed as reduction in plaque formation after 5 days; assay type: functional, organism-based; details: Human alphaherpesvirus 3, 07-1, HEL, 120 h
Human betaherpesvirus 5 [2] = test: Antiviral activity against HCMV Davis infected in HEL cells assessed as reduction in virus-induced cytopathic effect after 6 to 7 days; assay type: functional, organism-based; details: Human betaherpesvirus 5, Davis
How it was run: (§2)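 Confluent HEL fibroblasts were inoculated with 100 CCID50 of HCMV. After 2 h adsorption the inoculum was removed and cells were incubated with varying compound concentrations. Viral cytopathicity was recorded 6-7 days post-infection. […] Data are the mean of two independent experiments.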

Human alphaherpesvirus 1 [3] = test: Antiviral activity against HSV1 KOS infected in HEL cells assessed as reduction in virus-induced cytopathic effect after 2 to 3 days; assay type: functional, organism-based; details: Human alphaherpesvirus 1, KOS; how it was run: as §1
[4] = Cytotoxicity against HEL cells assessed as reduction in cell viability after 3 days by coulter counting method; assay type: cell-based; details: human
How it was run: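 HEL fibroblasts seeded at 5 x 10^3 cells/well, left to proliferate 24 h, then given medium with varying compound concentrations. After 3 days at 37 °C, cells counted with a Coulter counter.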

Human alphaherpesvirus 1 [5] = test: Antiviral activity against acyclovir-resistant HSV1 KOS harboring TK- mutant infected in HEL cells assessed as reduction in virus-induced cytopathic effect after 2 to 3 days; assay type: functional, organism-based; details: Human alphaherpesvirus 1, KOS; how it was run: as §1
Human alphaherpesvirus 3 [6] = test: Antiviral activity against TK-positive VZV Oka infected in HEL cells assessed as reduction in plaque formation after 5 days; assay type: functional, organism-based; details: Human alphaherpesvirus 3, strain Oka vaccine, 120 h
Human betaherpesvirus 5 [7] = test: Antiviral activity against HCMV AD169 infected in HEL cells assessed as reduction in virus-induced cytopathic effect after 6 to 7 days; assay type: functional, organism-based; details: Human betaherpesvirus 5, AD169, HEL; how it was run: as §2
[8] = Cytotoxicity against HEL cells assessed as alteration in cell morphology after 3 days by microscopic method; assay type: cell-based; details: human
How it was run: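 HEL cells were treated with test compounds. MCC is the minimum concentration causing a microscopically detectable alteration of cell morphology. Data are the mean of two independent experiments.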

H3N2 subtype = test: Antiviral activity against Influenza A virus A/HK/7/87(H3N2) infected in MDCK cells assessed as reduction in virus-induced cytopathic effect by MTS assay; assay type: functional, organism-based; details: A/Hong Kong/7/1987(H3N2)
Influenza A virus = test: Antiviral activity against Influenza A virus A/Ned/378/05(H1N1) infected in MDCK cells assessed as reduction in virus-induced cytopathic effect by MTS assay; assay type: functional, organism-based
Influenza B virus = test: Antiviral activity against Influenza B virus B/Ned/537/05 infected in MDCK cells assessed as reduction in virus-induced cytopathic effect by MTS assay; assay type: functional, organism-based; details: B/Ned/537/05, MDCK
[9] = Cytotoxicity against MDCK cells assessed as alteration in cell morphology by microscopic method; assay type: cell-based, Canis lupus familiaris; details: dog
How it was run: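 MDCK cells exposed to compounds (up to 100 µM) and examined microscopically. MCC taken as the minimum concentration causing a detectable alteration of normal cell morphology.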

HeLa = test: Cytotoxicity against human HeLa cells at 100 uM; assay type: cell-based
[10] = Cytotoxicity against MDCK cells assessed as reduction in cell viability by MTS assay; assay type: cell-based, Canis lupus familiaris; details: dog
[11] = system: Respiratory syncytial virus; test: Antiviral activity against RSV infected in human HeLa cells at 100 uM; assay type: functional, organism-based
[12] = Ratio of EC50 for TK-defecient VZV 07-1 infected in HEL cells to EC50 for TK-positive VZV Oka infected in HEL cells; assay type: functional
How it was run: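 Confluent HEL fibroblasts were inoculated with 20 PFU of VZV, either TK− strain 07−1 or Oka. After 2 h adsorption the inoculum was removed and compound was added at varying concentrations. […] The ratio is the TK− EC50 over the Oka EC50.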

[13] = Selectivity index, ratio of CC50 for HEL cells to EC50 for HSV2 strain G infected in HEL cells; assay type: toxicity, cell-based; details: human, read-out: Ratio CC50/EC50
How it was run: (§3)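 SI = CC50/EC50, with both values from HEL fibroblasts. For the antiviral part, confluent cultures were inoculated with 100 CCID50 (HSV) or 20 PFU (VZV Oka). After 2 h adsorption the inoculum was removed and compounds added. Cytopathicity was scored at 2-3 days (HSV) and plaques at 5 days (VZV). CC50 came from Coulter counting of cell growth after 3 days.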

[14] = Selectivity index, ratio of CC50 for HEL cells to EC50 for TK-positive VZV Oka infected in HEL cells; assay type: toxicity, cell-based; details: human, read-out: Ratio CC50/EC50; how it was run: as §3
[15] = Selectivity index, ratio of CC50 for HEL cells to EC50 for HSV1 KOS infected in HEL cells; assay type: toxicity, cell-based; details: human, read-out: Ratio CC50/EC50; how it was run: as §3
Human alphaherpesvirus 1 [16] = test: Ratio of EC50 for acyclovir-resistant HSV1 KOS harboring TK- mutant infected in HEL cells to EC50 for HSV1 KOS infected in HEL cells; assay type: functional
How it was run: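 HEL fibroblasts were infected with 100 CCID50 of TK− ACV-resistant HSV-1 KOS or wild-type KOS, with 2 h adsorption, then incubated with varying compound concentrations. Cytopathicity was read at 2-3 days to give EC50 values. The ratio is TK− EC50 divided by wild-type EC50.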

Enterococcus faecium = test: Antibacterial activity against Streptococcus faecium; assay type: functional, organism-based
Escherichia coli = test: Antibacterial activity against Escherichia coli; assay type: functional, organism-based

| Structure (SMILES) | EC50 (Human alphaherpesvirus 2) | EC50 (Human alphaherpesvirus 3 [1]) | EC50 (Human betaherpesvirus 5 [2]) | EC50 (Human alphaherpesvirus 1 [3]) | CC50 at 72 h [4] | EC50 (Human alphaherpesvirus 1 [5]) | EC50 (Human alphaherpesvirus 3 [6]) | EC50 (Human betaherpesvirus 5 [7]) | EC50 (H3N2 subtype) | EC50 (Influenza A virus) | EC50 (Influenza B virus) | MCC [9] | Activity (HeLa) | CC50 [10] | Activity [11] | other results |
| --- | --- | --- | --- | --- | --- | --- | --- | --- | --- | --- | --- | --- | --- | --- | --- | --- |
| O=c1c[n+]([O-])ccn1[C@@H]1C[C@H](O)[C@@H](CO)O1 | > 438 µM | > 438 µM | > 438 µM | > 438 µM | > 438 µM | > 438 µM | 438 µM | > 87 µM |  |  |  |  |  |  |  |  |
| CCc1cn([C@H]2C[C@H](O)[C@@H](CO)O2)c(=O)c[n+]1[O-] | 145 µM | 138 µM | > 78 µM | 8.55 µM | > 390 µM | > 390 µM | 7.77 µM | > 78 µM |  |  |  |  |  |  |  |  |
| O=c1[nH]c(=O)n([C@H]2C[C@H](O)[C@@H](CO)O2)cc1/C=C/Br [BRIVUDINE] |  | 6.66 µM |  | 0.068 µM | > 300 µM | 20.1 µM | 0.035 µM |  |  |  |  |  |  |  |  | MCC at 72 h [8]: > 300 µM |
| O=c1c[n+]([O-])ccn1[C@@H]1O[C@H](CO)[C@@H](O)[C@H]1O |  |  |  |  |  |  |  |  | > 100 µM | > 100 µM | > 100 µM | > 100 µM | Non-Toxic | > 100 µM | inactive |  |
| O=c1c[n+]([O-])ccn1[C@H]1O[C@H](CO)[C@@H](O)[C@H]1O |  |  |  |  |  |  |  |  | > 100 µM | > 100 µM | > 100 µM | > 100 µM | Non-Toxic | > 100 µM | inactive |  |
| CCc1cn([C@H]2O[C@H](CO)[C@@H](O)[C@H]2O)c(=O)c[n+]1[O-] |  |  |  |  |  |  |  |  | > 100 µM | > 100 µM | > 100 µM | > 100 µM | Non-Toxic | > 100 µM | inactive |  |
| O=c1c[n+]([O-])ccn1[C@H]1C[C@H](O)[C@@H](CO)O1 | > 438 µM | > 438 µM | > 438 µM | > 438 µM | > 438 µM | > 438 µM | > 438 µM | > 438 µM |  |  |  |  |  |  |  |  |
| Cc1cn([C@@H]2C[C@H](O)[C@@H](CO)O2)c(=O)c[n+]1[O-] | > 412 µM | > 412 µM | > 412 µM | > 412 µM | > 412 µM | > 412 µM | 328 µM | > 82 µM |  |  |  |  |  |  |  |  |
| Cc1cn([C@H]2O[C@H](CO)[C@@H](O)[C@H]2O)c(=O)c[n+]1[O-] |  |  |  |  |  |  |  |  | > 100 µM | > 100 µM | > 100 µM | > 100 µM | Non-Toxic | > 100 µM | inactive |  |
| CCc1cn([C@@H]2C[C@H](O)[C@@H](CO)O2)c(=O)c[n+]1[O-] | 204 µM | 174 µM | > 78 µM | 174 µM | > 390 µM | > 390 µM | 142 µM | > 78 µM |  |  |  |  |  |  |  |  |
| Cc1cn([C@H]2C[C@H](O)[C@@H](CO)O2)c(=O)c[n+]1[O-] | 17.5 µM | 6.91 µM | > 412 µM | 1.79 µM | > 412 µM | 59.4 µM | 0.99 µM | > 412 µM |  |  |  |  |  |  |  | MCC at 72 h [8]: 169 µM; Ratio EC50 [12]: 7; selectivity ratio [13]: 24; selectivity ratio [14]: > 416; selectivity ratio [15]: 230; Ratio EC50 (Human alphaherpesvirus 1 [16]): 30 |
| Cc1c[nH]c(=O)c[n+]1[O-] |  |  |  |  |  |  |  |  | > 100 µM | > 100 µM | > 100 µM | > 100 µM | Non-Toxic | > 100 µM | inactive |  |
| CCc1c[nH]c(=O)c[n+]1[O-] |  |  |  |  |  |  |  |  | > 100 µM | > 100 µM | > 100 µM | > 100 µM | Non-Toxic | > 100 µM | inactive |  |
| O=c1c[n+]([O-])cc[nH]1 |  |  |  |  |  |  |  |  | > 100 µM | > 100 µM | > 100 µM | > 100 µM | Non-Toxic | > 100 µM | inactive | EC50 (Enterococcus faecium): 8 µM; EC50 (Escherichia coli): 10 µM |
| Nc1ccn(C[C@@H](CO)OCP(=O)(O)O)c(=O)n1 [CIDOFOVIR] | 1.97 µM |  | 1.58 µM | 2.81 µM | > 358 µM | 1.56 µM |  | 1.04 µM |  |  |  |  |  |  |  | MCC at 72 h [8]: > 358 µM |
| Nc1nc2c(ncn2COCCO)c(=O)[nH]1 [ACYCLOVIR] |  |  |  | 0.38 µM | > 444 µM | 88.8 µM |  |  |  |  |  |  |  |  |  | MCC at 72 h [8]: > 444 µM |
| Cc1cn([C@@H]2O[C@H](CO)[C@@H](O)[C@H]2O)c(=O)c[n+]1[O-] |  |  |  |  |  |  |  |  | > 100 µM | > 100 µM | > 100 µM | > 100 µM | Non-Toxic | > 100 µM | inactive |  |
| CCc1cn([C@@H]2O[C@H](CO)[C@@H](O)[C@H]2O)c(=O)c[n+]1[O-] |  |  |  |  |  |  |  |  | > 100 µM | > 100 µM | > 100 µM | > 100 µM | Non-Toxic | > 100 µM | inactive |  |
